Measurements reported in ChEMBL document CHEMBL1145431, “Improved anti-osteoporosis potency and reduced endometrial membrane hyperplasia during hormone replacement therapy with estrogen-RGD peptide conjugates” (2007).
Where a SMILES comes first, the peptide text is derived from it. The star is where a group is joined. Succinyl(O17-estradiol) = C[C@]12CC[C@@H]3c4ccc(O)cc4CC[C@H]3[C@@H]1CC[C@@H]2OC(=O)CCC(=O)*

Key:
[1] = system: Mus musculus; test: Effect on spleen weight in mouse at 0.1103 mmol/kg, po; assay type: functional
Summary of the method: (§1)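 Female Kuiming mice (7 weeks old, 30.7 ± 3.1 g) under abdominal OVX, sham group abdominorotomy only. From day 5 after surgery, dosed orally once daily for 4 weeks at 110.3 × 10-3 mmol/kg in 0.5% CMC (0.2 mL), vehicle group CMC alone. Blood drawn retro-orbitally, then left femur and organs removed under pentobarbital (40.0 mg/kg, i.p.).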

[2] = system: Mus musculus; test: Effect on femur ash weight in ovariectomized mouse at 0.1103 mmol/kg, ip once daily for 4 weeks; assay type: functional
Summary of the method: (§2)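 Female Kuiming mice (7 weeks, 30.7 ± 3.1 g) ovariectomized, sham group abdominorotomy. From day 5, i.p. once daily for 4 weeks at 110.3 × 10-3 mmol/kg in 0.5% CMC. Left femur cleaned, length measured, defatted in chloroform-methanol (2:1, 2 × 3 h), dried 120 °C 6 h for dry weight, ashed 800 °C 8 h. Mineral content = ash/dry weight. Ash dissolved in 6 N HCl and diluted. Ca by o-methylphenolphthalein complexone, P by molybdenum blue. Lungs and livers weighed directly.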

[3] = system: Mus musculus; test: Effect on serum phosphorus level in ovariectomized mouse at 0.1103 mmol/kg, ip once daily for 4 weeks; assay type: functional
Summary of the method: (§3)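 OVX Kuiming mice dosed i.p. daily for 4 weeks in 0.5% CMC. Blood taken retro-orbitally on the day after the last dose, stood 30 min, spun at 3000 g for 20 min, serum stored at -20 °C. Calcium by o-methylphenolphthalein complexone, phosphorus by molybdenum blue, ALP by activity with disodium phenylphosphate substrate.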

[4] = system: Mus musculus; test: Effect on uterus weight in ovariectomized mouse at 0.1103 mmol/kg, ip once daily for 4 weeks; assay type: functional
Summary of the method: (§4)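 Female Kuiming mice (7 weeks old, 30.7 ± 3.1 g), abdominal OVX under pentobarbital (40.0 mg/kg i.p.). From day 5 after surgery, i.p. injection once daily for 4 weeks, compound in aqueous 0.5% CMC prepared just before use. The day after the last dose, mice were anesthetized and killed, and lungs, livers, spleens and uteri were removed and weighed directly. n = 12, ANOVA, p < 0.05.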

[5] = system: Mus musculus; test: Effect on dry weight of femurs in ovariectomized mouse at 0.1103 mmol/kg, ip once daily for 4 weeks; assay type: functional, Femur; summary of the method: as §2
[6] = system: Mus musculus; test: Effect on spleen weight in ovariectomized mouse at 0.1103 mmol/kg, ip once daily for 4 weeks; assay type: functional; summary of the method: as §4
[7] = system: Mus musculus; test: Effect on dry weight of femurs in mouse at 0.1103 mmol/kg, po; assay type: functional, Femur; summary of the method: as §1
[8] = system: Mus musculus; test: Effect on femur ash weight in mouse at 0.1103 mmol/kg, po; assay type: functional; summary of the method: as §1
[9] = system: Mus musculus; test: Effect on calcium level in ovariectomized mouse at 0.1103 mmol/kg, ip once daily for 4 weeks; assay type: functional; summary of the method: as §2
[10] = system: Mus musculus; test: Increase in body weight in ovariectomized mouse at 0.1103 mmol/kg, ip once daily for 4 weeks; assay type: functional
Summary of the method: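 Female Kuiming mice (30.7 ± 3.1 g) underwent abdominal OVX; the sham group had abdominorotomy only. From day 5 after surgery, i.p. dosing once daily for 4 weeks at 110.3 × 10-3 mmol/kg in aqueous 0.5% CMC. Body weight was recorded on the day of the last administration.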

[11] = system: Mus musculus; test: Effect on lung weight in ovariectomized mouse at 0.1103 mmol/kg, ip once daily for 4 weeks; assay type: functional; summary of the method: as §2
[12] = system: Mus musculus; test: Effect on femur length in ovariectomized mouse at 0.1103 mmol/kg, ip once daily for 4 weeks; assay type: functional; summary of the method: as §2
[13] = system: Mus musculus; test: Effect on liver weight in mouse at 0.1103 mmol/kg, po; assay type: functional; summary of the method: as §1
[14] = system: Mus musculus; test: Effect on phosphorus level in mouse at 0.110 mmol/kg, po; assay type: functional; summary of the method: as §1
[15] = system: Mus musculus; test: Effect on serum ALP level in mouse at 0.1103 mmol/kg, po; assay type: functional
Summary of the method: (§5)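 Oral OVX Kuiming mouse model, dosed daily for 4 weeks at 110.3 × 10-3 mmol/kg in 0.5% CMC. Retro-orbital blood stood 30 min at room temperature and was spun at 3000 g for 20 min. Serum kept at -20 °C. Calcium read by o-methylphenolphthalein complexone, phosphorus by molybdenum blue, ALP by activity on disodium phenylphosphate substrate.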

[16] = system: Mus musculus; test: Effect on phosphorus level in ovariectomized mouse at 0.1103 mmol/kg, ip once daily for 4 weeks; assay type: functional; summary of the method: as §2
[17] = system: Mus musculus; test: Effect on serum phosphorous Concentration in mouse at 0.110 mmol/kg, po; assay type: functional; summary of the method: as §5
[18] = system: Mus musculus; test: Effect on serum ALP lavel in ovariectomized mouse at 0.1103 mmol/kg, ip once daily for 4 weeks; assay type: functional; summary of the method: as §3
[19] = system: Mus musculus; test: Effect on lenght of femur in mouse at 0.110 mmol/kg, po; assay type: functional; summary of the method: as §1
[20] = system: Mus musculus; test: Effect on serum calcium level in mouse at 0.1103 mmol/kg, po; assay type: functional; summary of the method: as §5
[21] = system: Mus musculus; test: Effect on calcium level in mouse at 0.1103 mmol/kg, po; assay type: functional; summary of the method: as §1
[22] = system: Mus musculus; test: Effect on mineral content in mouse at 0.1103 mmol/kg, po; assay type: functional; summary of the method: as §1
[23] = system: Mus musculus; test: Effect on mineral content in ovariectomized mouse at 0.1103 mmol/kg, ip once daily for 4 weeks; assay type: functional; summary of the method: as §2
[24] = system: Mus musculus; test: Effect on uterus weight in mouse at 0.1103 mmol/kg, po; assay type: functional
[25] = system: Mus musculus; test: Effect on liver weight in ovariectomized mouse at 0.110 mmol/kg, ip once daily for 4 weeks; assay type: functional; summary of the method: as §2
[26] = system: Mus musculus; test: Effect on lung weight in mouse at 0.1103 mmol/kg, po; assay type: functional; summary of the method: as §1
[27] = system: Mus musculus; test: Effect on serum calcium level in ovariectomized mouse at 0.1103 mmol/kg, ip once daily for 4 weeks; assay type: functional; summary of the method: as §3

Structure (SMILES)	Activity [1] [mg]	Activity [2] [mg]	Activity [3] [mmol/L]	Activity [4] [mg]	Activity [5] [mg]	Activity [6] [mg]	Activity [7] [mg]	Activity [8] [mg]	Activity [9] [%]	Activity [10] [g]	Activity [11] [mg]	Activity [12] [cm]	Activity [13] [g]	Activity [14] [%]	Activity [15] [U/L]	Activity [16] [%]	Activity [17] [mmol/L]	Activity [18] [U/L]	Activity [19] [cm]	Activity [20] [mmol/L]	further results
CC(C)[C@H](NC(=O)[C@H](CC(=O)O)NC(=O)CNC(=O)[C@H](CCCNC(=N)N)NC(=O)CCC(=O)O[C@H]1CC[C@H]2[C@@H]3CCc4cc(O)ccc4[C@H]3CC[C@]12C)C(=O)O ({Succinyl(O17-estradiol)}-RGDV-OH)	133	35.8	1.605	69.4	62.6	143	68.2	33	53.078	34.5	167	1.655	1.34	24.879	33.411	24.867	1.61	31.057	1.645	2.03	Activity [21]: 52.003%; Ratio [22]: 52.5%; Ratio [23]: 0.625; Activity [24]: 50.7 mg; Activity [25]: 1.353 g; Activity [26]: 167 mg; Activity [27]: 2.005 mmol/L
C[C@]12CC[C@@H]3c4ccc(O)cc4CC[C@H]3[C@@H]1CC[C@@H]2OC(=O)CCC(=O)N[C@@H](CCCNC(=N)N)C(=O)NCC(=O)N[C@@H](CC(=O)O)C(=O)N[C@@H](CO)C(=O)O ({Succinyl(O17-estradiol)}-RGDS-OH)	135	34.4	1.602	55.5	66.4	130	68.8	29.3	51.312	35.4	151	1.634	1.331	24.885	35.4	24.92	1.6	32.771	1.654	2.04	Activity [21]: 51.201%; Ratio [22]: 51.5%; Ratio [23]: 0.52; Activity [24]: 36.7 mg; Activity [25]: 1.371 g; Activity [26]: 161 mg; Activity [27]: 2.002 mmol/L
C[C@]12CC[C@@H]3c4ccc(O)cc4CC[C@H]3[C@@H]1CC[C@@H]2OC(=O)CCC(=O)N[C@@H](CCCNC(=N)N)C(=O)NCC(=O)N[C@@H](CC(=O)O)C(=O)N[C@@H](Cc1ccccc1)C(=O)O ({Succinyl(O17-estradiol)}-RGDF-OH)	142	34.8	1.605	71.2	66	142	62.7	30	52.798	34.8	164	1.635	1.338	24.9	35.511	24.665	1.6	31.486	1.638	2.04	Activity [21]: 51.903%; Ratio [23]: 0.533; Activity [24]: 38.2 mg; Activity [25]: 1.391 g; Activity [26]: 167 mg; Activity [27]: 2.005 mmol/L
